Consider two compounds from ChEMBL document CHEMBL1250478 (J Med Chem, 2010).

In one data set the test system is Mus musculus. Nature of the data set: Toxicity in NMRI mouse at 30 mg/kg, po administered as single dose. The format is organism-based. Further details: dose 30 mg/kg, route oral. The note with it: in vivo.
Data set [1] has as its system Plasmodium falciparum. Nature of the data set: Inhibition of hemozoin formation in early trophozoites of chloroquine-sensitive Plasmodium falciparum D6 infected in RBC assessed as enlarged digestive vacuole at 100 nM after 24 hrs by microscopic analysis. The format is functional, organism-based. In a few lines:
(§1)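 Ring-stage D6 parasites synchronized with 5% sorbitol, suspended at 1% hematocrit and drug added from 1 mM stock. Incubated 24 h at 37 °C under 5% O2/5% CO2/90% N2 alongside a no-drug control. Giemsa-stained smears were used for parasitemia and for microscopic examination of hemozoin and parasite morphology.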

For data set [2], the system named is Plasmodium berghei. The data set can be described thus: Antiplasmodial activity against Plasmodium berghei infected in NMRI mice (Mus musculus) assessed as parasitaemia level at 46 mg/kg, perorally administered as 4 consecutive doses measured after 4 days post last dose relative to control. The format is functional. Particulars: route oral.
Data set [3] has as its system Plasmodium falciparum. The data set can be described thus: Antiplasmodial activity against chloroquine-sensitive Plasmodium falciparum D6 early trophozoites infected in NMRI mice (Mus musculus) RBC assessed as inhibition of hemozoin formation at 50 nM after 24 hrs by microscopic analysis. The format is functional, organism-based. In a few lines: as §1
The test system of data set [4] is Plasmodium berghei. Nature of the data set: Antiplasmodial activity against Plasmodium berghei infected in NMRI mice (Mus musculus) assessed as parasitaemia level at 30 mg/kg, perorally administered as 4 consecutive doses measured after 3 days post last dose relative to control. The note with it: route oral. It counts as functional. In a few lines:
(§2)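 P. berghei blood diluted in saline to 10^8 parasitized erythrocytes/mL; 0.2 mL given i.v. to groups of 3 female NMRI mice (controls 5). Compounds dosed at 10 ml/kg either once on day 1 (oral gavage or subcutaneous) or orally at 4, 24, 48, 72 h post-infection. Parasitemia read by FACS on 100,000 RBCs from tail blood on day 3 (single dose) or day 4 (quadruple dose). Activity = % reduction versus control mean. Survival monitored to 30 days.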

Data set [5] relates to Plasmodium berghei. The data set can be described thus: Antiplasmodial activity against Plasmodium berghei infected in NMRI mice (Mus musculus) assessed as survival rate at 46 mg/kg, perorally administered as 4 consecutive doses measured post last dose. The format is functional. Particulars: route oral. In a few lines: as §2
In data set [6] the test system is Plasmodium berghei. The data set can be described thus: Antiplasmodial activity against Plasmodium berghei infected in NMRI mice (Mus musculus) assessed as parasitaemia level at 30 mg/kg, perorally administered as single dose measured after 3 days relative to control. The format is functional. Particulars: route oral. In outline: as §2
In data set [7] the test system is Plasmodium falciparum. Nature of the data set: Antiplasmodial activity against chloroquine-sensitive Plasmodium falciparum D6 early trophozoites infected in NMRI mice (Mus musculus) RBC assessed as inhibition of hemozoin formation at 10 nM after 24 hrs by microscopic analysis. The format is functional, organism-based. In outline: as §1
The test system of data set [8] is Plasmodium falciparum. Nature of the data set: Antiplasmodial activity against chloroquine-resistant Plasmodium falciparum Dd2 early trophozoites infected in NMRI mice (Mus musculus) RBC assessed as inhibition of hemozoin formation at 10 nM after 24 hrs by microscopic analysis. The format is functional, organism-based. In outline: (§3)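 D6 and Dd2 cultures synchronized to ring stage with 5% sorbitol, suspended at 1% hematocrit and exposed to drug (from 1 mM stock) for 24 h at 37 °C under 5% O2/5% CO2/90% N2. Giemsa-stained smears examined by microscopy for hemozoin, parasitemia and parasite morphology.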

The test system of data set [9] is Plasmodium falciparum. Nature of the data set: Antiplasmodial activity against synchronized chloroquine-resistant Plasmodium falciparum Dd2 infected in NMRI mice (Mus musculus) RBC assessed as inhibition of hemozoin formation at 100 nM after 24 hrs by colorimetric analysis. The format is functional, organism-based. In a few lines: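 Sorbitol-synchronized D6 and Dd2 cultures at 1% hematocrit were drug-treated for 24 h at 37 °C. Parasites were freed by freeze-thaw and saponin/Triton lysis buffer (37 °C, 30 min). Hemozoin was pelleted at 215,000 g, washed with acetone and PBS, then dissolved in 0.2 N NaOH. Heme was quantified by A400 (ε 91,000 cm-1M-1) per parasitized erythrocyte. Baseline was taken from 0 h culture.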

Data set [10] has as its system Plasmodium berghei. Nature of the data set: Antiplasmodial activity against Plasmodium berghei infected in NMRI mice (Mus musculus) assessed as survival rate at 30 mg/kg, perorally administered as single dose. Particulars: route oral. It counts as functional. In a few lines:
as §2

In data set [11] the test system is Plasmodium falciparum. The data set can be described thus: Antiplasmodial activity against synchronized chloroquine-sensitive Plasmodium falciparum D6 infected in NMRI mice (Mus musculus) RBC assessed as inhibition of hemozoin formation at 10 nM after 24 hrs by colorimetric analysis. The format is functional, organism-based. In outline:
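D6 cultures synchronized with sorbitol, held at 1% hematocrit, drug-treated 24 h at 37 °C. Parasites freeze-thawed, then lysed 30 min at 37 °C in saponin/Triton X-100 buffer. Hemozoin pelleted at 215,000 g, washed with acetone and PBS, dissolved 2 h in 0.2 N NaOH. Heme read at A400 (ε 91,000 cm-1M-1) and expressed per parasitized erythrocyte. A 0 h culture gave the baseline.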

Data set [12] relates to Plasmodium berghei. Nature of the data set: Antiplasmodial activity against Plasmodium berghei infected in NMRI mice (Mus musculus) assessed as survival rate at 30 mg/kg, subcutaneously administered as single dose. It counts as functional. Particulars: route subcutaneous. In a few lines: as §2
Data set [13] relates to Plasmodium falciparum. The data set can be described thus: Antiplasmodial activity against chloroquine-resistant Plasmodium falciparum Dd2 early trophozoites infected in NMRI mice (Mus musculus) RBC assessed as inhibition of hemozoin formation at 50 nM after 24 hrs by microscopic analysis. It counts as functional, organism-based. In a few lines:
as §3

Data set [14] relates to Plasmodium berghei. Nature of the data set: Antiplasmodial activity against Plasmodium berghei infected in NMRI mice (Mus musculus) assessed as survival rate at 30 mg/kg, perorally administered as 4 consecutive doses measured post last dose. The format is functional. The note with it: route oral. In outline: as §2
Data set [15] has as its system Plasmodium berghei. The data set can be described thus: Antiplasmodial activity against Plasmodium berghei infected in NMRI mice (Mus musculus) assessed as parasitaemia level at 30 mg/kg, subcutaneously after 3 days relative to control. The format is functional. The note with it: route subcutaneous. In a few lines: as §2
Data set [16] can be described thus: Inhibition of beta-hematin formation after 24 hrs. It counts as functional. In a few lines:
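40 µM heme in 0.67 M sodium acetate pH 4.8 with 0.0005 g/L Tween20, compound at 0–1000 µM. Incubated 24 h at 37 °C in the dark, then read at 415/630 nm. IC50 taken as (Dmax − Dinitial)/2. Duplicate assays, run twice.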

Data set [17] deals with Plasmodium berghei. The data set can be described thus: Antiplasmodial activity against Plasmodium berghei infected in NMRI mice (Mus musculus) assessed as survival rate at 44 mg/kg, perorally administered as 4 consecutive doses measured post last dose. It counts as functional. The note with it: route oral. In outline: as §2
Data set [18] has as its system Plasmodium falciparum. Nature of the data set: Ratio of compound IC50 to chloroquine IC50 for chloroquine-resistant Plasmodium falciparum Dd2. It counts as functional.
Data set [19] concerns Plasmodium falciparum. Nature of the data set: Ratio of compound IC50 to chloroquine IC50 for chloroquine-resistant Plasmodium falciparum 7G8. It counts as functional.
The nature of data set [20]: Therapeutic index, ratio of IC50 for mice (Mus musculus) spleen lymphocytes to IC50 for chloroquine-resistant Plasmodium falciparum Dd2. It counts as tissue-based. Particulars: read-out: Ratio IC50.
Data set [21] deals with Plasmodium falciparum. Nature of the data set: Ratio of compound IC50 to chloroquine IC50 for chloroquine-sensitive Plasmodium falciparum D6. The format is functional.
In the next data set the target is Heme. The data set can be described thus: Binding affinity to heme after 4 hrs by equilibrium binding assay. In outline:
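Heme stock in NaOH, diluted to 5 µM in 100 mM phosphate buffer pH 5.7 and equilibrated 4 h. Optical titration by successive addition of compound, with pH held within ±0.05. Apparent dissociation constants from nonlinear least-squares fitting, assuming 2:1 heme:drug stoichiometry.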

For data set [22], the system named is Plasmodium berghei. The data set can be described thus: Antiplasmodial activity against Plasmodium berghei infected in NMRI mice (Mus musculus) assessed as parasitaemia level at 44 mg/kg, perorally administered as 4 consecutive doses measured after 4 days post last dose relative to control. The note with it: route oral. It counts as functional.

SMILES strings stand for the structures. Active and inactive are the calls of the source. The rule behind the calls is not given here.

With `Clc1ccc2c(NCCCN3CCC(NC(c4ccccn4)c4ccccn4)CC3)ccnc2c1` [DM-1157], the Activity result in the data set with Mus musculus was “Non-toxic”; in the data set on Plasmodium berghei [2] it was >99.9%; in the data set with Plasmodium berghei [4], >99.9%; in the data set on Plasmodium berghei [6], 94%; in the data set on Plasmodium berghei [15], 99.3%. The inhibition entry in the data set with Plasmodium falciparum [1], in the data set on Plasmodium falciparum [3], in the data set on Plasmodium falciparum [7], with Plasmodium falciparum [8], with Plasmodium falciparum [9] and in the data set on Plasmodium falciparum [11] was “Active” throughout. The inhibition result in the data set with Plasmodium falciparum [13] was “Active”. Besides, the Survival in the data set on Plasmodium berghei [5] came out at 30 days; in the data set with Plasmodium berghei [10], 7 days; in the data set on Plasmodium berghei [12] it was 9 days; with Plasmodium berghei [14], 27 days.

In turn, `Clc1ccc2c(NCCN3CCC(NC(c4ccccn4)c4ccccn4)CC3)ccnc2c1` registered an IC50 in data set [16] of 2 µM. Moreover, the Survival with Plasmodium berghei [17] is >30 days. In addition, the “Ratio IC50” value in the data set with Plasmodium falciparum [18] is 3.9; in the data set on Plasmodium falciparum [19], 7.4; in the data set with Plasmodium falciparum [21], 1.1. Further, in data set [20], the selectivity ratio came to 7310. Also, the Kd at Heme was found to be 1 µM. For the same compound, the Activity with Plasmodium berghei [22] was >99.9%.

As a reminder, the IC50 is the midpoint of a concentration-inhibition curve. Low readings indicate higher potency, high ones lower potency. The term Kd denotes the constant that tells how readily two partners part at equilibrium. The low end stands for higher affinity, the high end for lower affinity.
